Laboratory results taken from ChEMBL document CHEMBL1122052, “Isomeric cyclopropyl ring-methylated homologues of trans-2-(2,5-dimethoxy-4-methylphenyl)cyclopropylamine, an hallucinogen analogue” (1982).
Activity calls are given as the source filed them. The rule behind the calls is not given here.

Assays:
Mus musculus [1] = test: Evaluated for ear-scratch response (hallucinogen like activity) in mice at a dose of 2.00 mg/Kg; format: functional
Summary of the method: (§1)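 Male albino Swiss-Webster derived mice, 25–40 g, group housed at 22–24 °C, 12–12 h light-dark cycle. HCl salt given ip in saline (0.1 mL/10 g body weight). Mice observed in groups of three, continuously for 30 min; total hindleg scratches of the back of the ear counted, with the hindleg then returned to the floor. Saline control included.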

Mus musculus [2] = test: Evaluated for ear-scratch response (hallucinogen like activity) in mice at a dose of 4.00 mg/Kg; format: functional; summary of the method: as §1
Mus musculus [3] = test: Evaluated for ear-scratch response (hallucinogen like activity) in mice at a dose of 1.00 mg/Kg; format: functional; summary of the method: as §1
Mus musculus [4] = test: Evaluated for ear-scratch response (hallucinogen like activity) in mice at a dose of 5.00 mg/Kg; format: functional; summary of the method: as §1
Mus musculus [5] = test: Evaluated for ear-scratch response (hallucinogen like activity) in mice at a dose of 10.0 mg/Kg; format: functional; summary of the method: as §1
Mus musculus [6] = test: Evaluated for ear-scratch response (hallucinogen like activity) in mice at a dose of 20.0 mg/Kg; format: functional; summary of the method: as §1
Mus musculus [7] = test: Evaluated for ear-scratch response (hallucinogen like activity) in mice at a dose of 1.25 mg/Kg; format: functional; summary of the method: as §1
Mus musculus [8] = test: Evaluated for ear-scratch response (hallucinogen like activity) in mice at a dose of 2.5 mg/Kg; format: functional; summary of the method: as §1
Mus musculus [9] = species on record: Mus musculus; test: Compound was evaluated for hallucinogenic activity in mice; Inactive; format: functional, organism-based; summary of the method: as §1
Mus musculus [10] = test: Evaluated for ear-scratch response (hallucinogen like activity) in mice at a dose of 10.00 mg/Kg; format: functional; summary of the method: as §1
Mus musculus [11] = test: Evaluated for ear-scratch response (hallucinogen like activity) in mice at a dose of 20.00 mg/Kg; format: functional; summary of the method: as §1

Work on `COc1cc(C[C@@H](C)N)c(OC)cc1C` yielded a No. of scratches (Mus musculus [1]) of 109.2, a No. of scratches (Mus musculus [2]) of 79 and a No. of scratches (Mus musculus [3]) of 52.4.

`COc1cc([C@@H]2[C@@H](C)[C@H]2N)c(OC)cc1C` (stereo in doubt; 4a) showed a No. of scratches (Mus musculus [4]) of 17.3, a No. of scratches (Mus musculus [5]) of 12.8 and a No. of scratches (Mus musculus [6]) of 2.5. The No. of scratches (Mus musculus [7]) was 11.5 and the No. of scratches (Mus musculus [8]) was 10.8.

In the case of `CC[C@@H](N)Cc1cc(OC)c(C)cc1OC`, the Halucinogenic activity (Mus musculus [9]) is reported as “inactive”.

`COc1cc(C2CC2N)c(OC)cc1C` (configuration not stated) gave a No. of scratches (Mus musculus [10]) of 56.2, a No. of scratches (Mus musculus [4]) of 39.5 and a No. of scratches (Mus musculus [11]) of 64.2.
